In paper PMC8165011 (European journal of medicinal chemistry, 2021):
Converted amounts (≈) assume the structure as drawn.

Key:
[1] = tested on: human embryonic kidney (HEK293) cells; assay: Cytotoxicity against HEK293 cell line; assay type: cell-based; conditions: HEK293 IC50 / MIC for S. aureus ATCC 25923 and ATCC 700699; as high as
In short: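 HEK293 cells kept in EMEM with 10% FBS at 37 °C, 5% CO2. Seeded at 4000 cells/well and treated 24 h with a concentration range of test compound in DMSO. Resazurin (0.15 mg/ml solution as added) incubated 4 h more; fluorescence read at ex 560/em 590 nm. IC50 obtained by curve fitting; selectivity factor computed as IC50/MIC.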

[2] = tested on: S. aureus ATCC 25923 biofilm; assay: Biofilm inhibition assay; assay type: cell-based; conditions: 2xMIC
In short: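 After 24 h at 35 °C: PBS washes, drying at 60 °C for 15 min, 0.1% (w/v) crystal violet for 15 min, solubilisation in 33% acetic acid, OD 620 nm. Controls: broth only, and bacteria with DMSO.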

[3] = tested on: S. aureus ATCC 700699 (MRSA) stationary phase persister cells; assay: Persister cell killing assay; assay type: cell-based; conditions: for log reduction of persister cells: within 4 h
E. faecalis ATCC 29212 = assay: Multistep; assay type: cell-based; conditions: for increase in resistance (in words): through the 14th passage
S. aureus ATCC 700699 = assay: Time kill assay; assay type: cell-based; conditions: 4xMIC
In short: (§1)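 Log-phase culture diluted to ~5 × 10^6 CFU/ml in warm CAMHB and exposed to test compound at 4xMIC at 35 °C. Samples taken every 2 h, diluted 10-fold down to 10^-5, and viable counts done by 6×6 drop plating after 18–24 h at 35 °C. Each assay run in triplicate.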

S. aureus ATCC 33591 = assay: Time kill assay; assay type: cell-based; conditions: 4xMIC
In short: as §1

[4] = tested on: E. faecalis clinical isolates (VRE); assay: MIC against clinical isolates of E. faecalis; assay type: cell-based
[5] = tested on: E. faecium clinical isolates (VRE); assay: MIC against clinical isolates of E. faecium; assay type: cell-based
[6] = tested on: S. aureus clinical isolates (MSSA, MRSA); assay: MIC against clinical isolates of S. aureus; assay type: cell-based; conditions: Staphylococcus aureus
[7] = tested on: E. faecalis ATCC 29212 preformed biofilm; assay: Biofilm destruction assay; assay type: cell-based; conditions: 2xMIC
[8] = tested on: S. aureus and E. faecalis biofilms; assay: Biofilm inhibition and destruction at 4x and 8xMIC; assay type: cell-based; conditions: 4x and 8xMIC (data not shown)
[9] = tested on: S. aureus UAMS-1 catheter-associated biofilm; assay: In vitro model of catheter-associated biofilm; assay type: cell-based; conditions: after 2 days of exposure, 20xMIC (40 μg/ml), per catheter
[10] = tested on: S. aureus ATCC 700699 (MRSA); assay: Multistep; assay type: cell-based; conditions: sub-lethal exposure, 21 passages
[11] = tested on: methicillin-sensitive clinical isolate of S. aureus UAMS-1; conditions: breakpoint MIC used for comparison; ref not given; cited from earlier work
[12] = tested on: tested Gram-positive strains; assay: MIC assay, summary over the tested Gram-positive strains; assay type: cell-based; conditions: tested Gram-positive strains
In short: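 CLSI standard broth microdilution. Test compound started at 50 µg/ml and serially diluted 2-fold. Run in triplicate.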

[13] = tested on: S. aureus ATCC 25923 preformed biofilm; assay: Biofilm destruction assay; assay type: cell-based; conditions: 2xMIC
[14] = tested on: S. aureus ATCC 25923 (MSSA); assay: Multistep; assay type: cell-based; conditions: sub-lethal exposure, 21 passages
[15] = tested on: DNA synthesis in S. aureus ATCC 29213; assay: Macromolecular synthesis inhibition: DNA synthesis; assay type: cell-based; conditions: 0.25xMIC
[16] = tested on: lipid synthesis in S. aureus ATCC 29213; assay: Macromolecular synthesis inhibition: lipid synthesis; assay type: cell-based; conditions: MIC

What does the source list for `O=C(O)c1ccc(-n2cc(CNc3cc(Cl)c(F)c(Cl)c3)c(-c3ccc(C(F)(F)F)cc3)n2)cc1` [Compound 74, 4-[4-[(3,5-dichloro-4-fluoro-anilino)methyl]-3-[4-(trifluoromethyl)phenyl]pyrazol-1-yl]benzoic acid]?
Selectivity factor (IC50/MIC values) [1]: ≤ 33; biofilm formation inhibited [2]: greater than 85%; log reduction of persister cells ([3]; 2xMIC): ~ 1 log; log reduction of persister cells ([3]; 4xMIC): ~ 1 log; log reduction of persister cells ([3]; 8xMIC): ~ 1 log; increase in resistance (in words) (E. faecalis ATCC 29212): no increase in resistance; time to eliminate more than 3 log values (S. aureus ATCC 700699): ≤ 6 h; time to eliminate more than 3 log values (S. aureus ATCC 33591): ≤ 4 h

Which MIC ([4]; E. faecalis 1091563, VRE) does the source give for `CN[C@H](CC(C)C)C(=O)N[C@H]1C(=O)N[C@@H](CC(N)=O)C(=O)N[C@H]2C(=O)N[C@H]3C(=O)N[C@H](C(=O)N[C@H](C(=O)O)c4cc(O)cc(O)c4-c4cc3ccc4O)[C@H](O)c3ccc(c(Cl)c3)Oc3cc2cc(c3O[C@@H]2O[C@H](CO)[C@@H](O)[C@H](O)[C@H]2O[C@H]2C[C@](C)(N)[C@H](O)[C@H](C)O2)Oc2ccc(cc2Cl)[C@H]1O` [vancomycin, Vancomycin] here?
The MIC was >32 µg/mL.

And the MIC ([4]; E. faecalis 1091720, VRE)?
The MIC was >32 µg/mL.

And the MIC ([4]; E. faecalis 1094112, VRE)?
Its MIC is >32 µg/mL.

What about the MIC ([4]; E. faecalis 1100440, VRE) of the same compound?
The MIC was >32 µg/mL.

What about the MIC ([4]; Enterococcus faecalis, VRE) of the same compound?
The MIC was > 32 µg/mL.

What about the MIC ([5]; E. faecium 1088168, VRE) of the same compound?
Its MIC is >32 µg/mL.

What about the MIC ([5]; E. faecium 1088925, VRE) of the same compound?
The MIC was >32 µg/mL.

And the MIC ([5]; E. faecium 1089544, VRE)?
The MIC was >32 µg/mL.

And the MIC ([5]; E. faecium 1091282, VRE)?
The MIC was >32 µg/mL.

What about the MIC ([5]; Enterococcus faecium, VRE) of the same compound?
The MIC was > 32 µg/mL.

What about the MIC ([6]; ATCC29213|MRSA|MSSA, S. aureus ATCC 29213, MSSA) of the same compound?
The MIC was 1 µg/mL (≈ 0.69 µM).

And the MIC ([6]; MRSA|MSSA, S. aureus 1088060, MSSA)?
Its MIC is 0.5 µg/mL (≈ 0.345 µM).

And the MIC ([6]; MRSA|MSSA, S. aureus 1088064, MRSA)?
The MIC was 0.5 µg/mL (≈ 0.345 µM).

What about the MIC ([6]; MRSA|MSSA, S. aureus 1088105, MSSA) of the same compound?
Its MIC is 1 µg/mL (≈ 0.69 µM).

What about the MIC ([6]; MRSA|MSSA, S. aureus 1088610, MRSA) of the same compound?
Its MIC is 0.5 µg/mL (≈ 0.345 µM).

What about the MIC ([6]; MRSA|MSSA, S. aureus 1088626, MSSA) of the same compound?
Its MIC is 0.5 µg/mL (≈ 0.345 µM).

And the MIC ([6]; MRSA|MSSA, S. aureus 1088888, MRSA)?
The MIC was 1 µg/mL (≈ 0.69 µM).

What about the MIC ([6]; MRSA|MSSA, S. aureus 1089106, MRSA) of the same compound?
Its MIC is 1 µg/mL (≈ 0.69 µM).

What about the preformed biofilm destroyed [7] of the same compound?
The preformed biofilm destroyed was “around 70%”.

And the “biofilm inhibition and destruction” value [8]?
The value was > 95%.

What about the “average CFU counts” value [9] of the same compound?
Its value is 1.16 × 10^7 CFU.

What about the “effect on viability of MRSA persisters (in words)” value ([3]; 64xMIC) of the same compound?
The value was “did not affect the viability”.

What about the “passage at which MIC doubled” value [10] of the same compound?
The value was 7 passage.

What about the “passage after which resistance increased” value (E. faecalis ATCC 29212; 14 passages) of the same compound?
Its value is 7 passage.

What about the “time to decrease bacterial concentration below detectable limits” value (S. aureus ATCC 700699) of the same compound?
The value was 8 h.

What about the “time to decrease bacterial concentration below detectable limits” value (S. aureus ATCC 33591) of the same compound?
Its value is 8 h.

What about the “breakpoint MIC” value [11] of the same compound?
Its value is ≥ 2 µg/mL.

Which “antimicrobial activity (in words)” value [12] does the source give for `O=C(O)c1ccc(-n2cc(CNc3cc(F)cc(C(F)(F)F)c3)c(-c3ccc(C(F)(F)F)cc3)n2)cc1` [Compound 59, 4-[4-[[3-fluoro-5-(trifluoromethyl)anilino]methyl]-3-[4-(trifluoromethyl)phenyl]pyrazol-1-yl]benzoic acid] here?
The value was “most potent compound”.

And the “Selectivity factor (IC50/MIC values)” value [1]?
Its value is ≤ 13.

What about the preformed biofilm eliminated [13] of the same compound?
Its preformed biofilm eliminated is “around 70%”.

What about the “biofilm inhibition and destruction” value [8] of the same compound?
Its value is > 95%.

And the “average CFU counts” value [9]?
The value was 4.74 × 10^5 CFU.

What about the “log reduction of persister cells” value ([3]; 2xMIC) of the same compound?
The value was ~ 1 log.

And the “log reduction of persister cells” value ([3]; 8xMIC)?
Its value is ~ 3 log.

What about the “passage at which MIC doubled” value [14] of the same compound?
The value was 8 passage.

And the “increase in resistance (in words)” value (E. faecalis ATCC 29212)?
The value was “no increase in resistance”.

And the “time to eliminate more than 3 log values” (S. aureus ATCC 700699)?
Its value is ≤ 4 h.

What about the “log values of bacteria eliminated” value (S. aureus ATCC 700699; within 4 h of treatment) of the same compound?
The value was “more than 3 log”.

What about the “time to eliminate more than 3 log values” (S. aureus ATCC 33591) of the same compound?
The value was ≤ 4 h.

What about the “log values of bacteria eliminated” value (S. aureus ATCC 33591; within 4 h of treatment) of the same compound?
The value was “more than 3 log”.

And the “inhibition of DNA synthesis” value [15]?
The value was “approximately 44%”.

What about the “inhibition of lipid synthesis” value [16] of the same compound?
Its value is 56.2%.
